Measurements: ChEMBL document CHEMBL4393709, “Structure-guided optimization of 4,6-substituted-1,3,5-triazin-2(1H)-ones as catalytic inhibitors of human DNA topoisomerase IIα” (Eur J Med Chem, 2019)
The source made the active and inactive calls. No cut-off for these calls is given here.

How the values were obtained:
MCF7 = experiment: Cytotoxicity against human MCF7 cells assessed as reduction in cell viability at 200 uM after 24 hrs by MTS assay; format: functional, cell-based
Method in brief: (§1)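 Single-concentration screen: exponentially growing HepG2 or MCF-7 cells were exposed to compounds for 24 h, and viability was read by MTS relative to control. DMSO (0.5%) was the solvent control; etoposide was the positive control.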

HepG2 [1] = experiment: Cytotoxicity against human HepG2 cells assessed as reduction in cell viability at 200 uM after 24 hrs by MTS assay; format: functional, cell-based; method in brief: as §1
[2] = biological target: T1, DNA topoisomerase 2-alpha (Homo sapiens, UniProt P11388); experiment: Poison activity at human topoisomerase-2alpha assessed as linear DNA formation at 50 uM using supercoiled pBR322 DNA as substrate after 60 mins by ethidium bromide staining based agarose gel electrophoresis method (reference value: 1.77 %); conditions: 1 h
[3] = biological target: T1, DNA topoisomerase 2-alpha; experiment: Poison activity at human topoisomerase-2alpha assessed as linear DNA formation at 125 uM using supercoiled pBR322 DNA as substrate after 60 mins by ethidium bromide staining based agarose gel electrophoresis method (reference value: […]); conditions: 1 h
[4] = biological target: T1, DNA topoisomerase 2-alpha; experiment: (§2) Poison activity at human topoisomerase-2alpha assessed as linear DNA formation at […] using supercoiled pBR322 DNA as substrate after 60 mins by ethidium bromide staining based agarose gel electrophoresis method (reference value: […]); conditions: 1 h
[5] = biological target: T1, DNA topoisomerase 2-alpha; experiment: as §2; conditions: 1 h; remark: listed apart in the source
[6] = biological target: T1, DNA topoisomerase 2-alpha; experiment: Inhibition of human topoisomerase-2alpha mediated decatenation at 500 uM using kinetoplast DNA as substrate after 30 mins in presence of ATP by ethidium bromide staining-based gel electrophoresis method relative to control; parameters: scale not given: the % may be the effect or the level left
[7] = biological target: DNA topoisomerase 2-beta (Homo sapiens) (UniProt Q02880); experiment: (§3) Inhibition of human topoisomerase-2beta mediated decatenation at […] using kinetoplast DNA as substrate after 30 mins in presence of ATP by ethidium bromide staining-based gel electrophoresis method relative to control; parameters: scale not given: the % may be the effect or the level left
[8] = biological target: DNA topoisomerase 2-beta (Homo sapiens) (UniProt Q02880); experiment: as §3; parameters: scale not given: the % may be the effect or the level left; remark: listed apart in the source
[9] = biological target: DNA topoisomerase 2-beta (Homo sapiens) (UniProt Q02880); experiment: Inhibition of human topoisomerase-2beta mediated decatenation at 125 uM using kinetoplast DNA as substrate after 30 mins in presence of ATP by ethidium bromide staining-based gel electrophoresis method relative to control; parameters: scale not given: the % may be the effect or the level left
Method in brief: (§4)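 One U of human topo IIα or IIβ with 200 ng kDNA, 30 min at 37 °C in 50 mM Tris-HCl pH 7.5, 125 mM NaCl, 10 mM MgCl2, 5 mM DTT, 0.5 mM EDTA, 0.1 mg/ml BSA, 1 mM ATP. Compounds (3.9–500 µM, 1% DMSO final) were added before the enzyme. Reactions were stopped with chloroform/isoamyl alcohol, run on a 1% TAE gel and stained with EtBr; inhibition came from band densitometry, in duplicate.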

[10] = biological target: DNA topoisomerase 2-beta (Homo sapiens) (UniProt Q02880); experiment: Inhibition of human topoisomerase-2beta mediated decatenation at 500 uM using kinetoplast DNA as substrate after 30 mins in presence of ATP by ethidium bromide staining-based gel electrophoresis method relative to control; parameters: scale not given: the % may be the effect or the level left; method in brief: as §4
[11] = biological target: T1, DNA topoisomerase 2-alpha; experiment: Poison activity at human topoisomerase-2alpha assessed as linear DNA formation using supercoiled pBR322 DNA as substrate after 60 mins by ethidium bromide staining based agarose gel electrophoresis method; conditions: 1 h
HepG2 [12] = experiment: Cytotoxicity against human HepG2 cells assessed as reduction in cell viability after 24 hrs by MTT assay; format: functional, cell-based; conditions: HepG2, 24 h
[13] = biological target: T1, DNA topoisomerase 2-alpha; experiment: Poison activity at human topoisomerase-2alpha assessed as linear DNA formation at 500 uM using supercoiled pBR322 DNA as substrate after 60 mins by ethidium bromide staining based agarose gel electrophoresis method (reference value: […]); conditions: 1 h
[14] = biological target: T1, DNA topoisomerase 2-alpha; experiment: Inhibition of human topoisomerase-2alpha mediated decatenation at 125 uM using kinetoplast DNA as substrate after 30 mins in presence of ATP by ethidium bromide staining-based gel electrophoresis method relative to control; parameters: scale not given: the % may be the effect or the level left
[15] = biological target: T1, DNA topoisomerase 2-alpha; experiment: Inhibition of human topoisomerase 2alpha using supercoiled pNO1 plasmid as substrate after 30 mins by HTS assay

T1 sequence (P11388 whole entry): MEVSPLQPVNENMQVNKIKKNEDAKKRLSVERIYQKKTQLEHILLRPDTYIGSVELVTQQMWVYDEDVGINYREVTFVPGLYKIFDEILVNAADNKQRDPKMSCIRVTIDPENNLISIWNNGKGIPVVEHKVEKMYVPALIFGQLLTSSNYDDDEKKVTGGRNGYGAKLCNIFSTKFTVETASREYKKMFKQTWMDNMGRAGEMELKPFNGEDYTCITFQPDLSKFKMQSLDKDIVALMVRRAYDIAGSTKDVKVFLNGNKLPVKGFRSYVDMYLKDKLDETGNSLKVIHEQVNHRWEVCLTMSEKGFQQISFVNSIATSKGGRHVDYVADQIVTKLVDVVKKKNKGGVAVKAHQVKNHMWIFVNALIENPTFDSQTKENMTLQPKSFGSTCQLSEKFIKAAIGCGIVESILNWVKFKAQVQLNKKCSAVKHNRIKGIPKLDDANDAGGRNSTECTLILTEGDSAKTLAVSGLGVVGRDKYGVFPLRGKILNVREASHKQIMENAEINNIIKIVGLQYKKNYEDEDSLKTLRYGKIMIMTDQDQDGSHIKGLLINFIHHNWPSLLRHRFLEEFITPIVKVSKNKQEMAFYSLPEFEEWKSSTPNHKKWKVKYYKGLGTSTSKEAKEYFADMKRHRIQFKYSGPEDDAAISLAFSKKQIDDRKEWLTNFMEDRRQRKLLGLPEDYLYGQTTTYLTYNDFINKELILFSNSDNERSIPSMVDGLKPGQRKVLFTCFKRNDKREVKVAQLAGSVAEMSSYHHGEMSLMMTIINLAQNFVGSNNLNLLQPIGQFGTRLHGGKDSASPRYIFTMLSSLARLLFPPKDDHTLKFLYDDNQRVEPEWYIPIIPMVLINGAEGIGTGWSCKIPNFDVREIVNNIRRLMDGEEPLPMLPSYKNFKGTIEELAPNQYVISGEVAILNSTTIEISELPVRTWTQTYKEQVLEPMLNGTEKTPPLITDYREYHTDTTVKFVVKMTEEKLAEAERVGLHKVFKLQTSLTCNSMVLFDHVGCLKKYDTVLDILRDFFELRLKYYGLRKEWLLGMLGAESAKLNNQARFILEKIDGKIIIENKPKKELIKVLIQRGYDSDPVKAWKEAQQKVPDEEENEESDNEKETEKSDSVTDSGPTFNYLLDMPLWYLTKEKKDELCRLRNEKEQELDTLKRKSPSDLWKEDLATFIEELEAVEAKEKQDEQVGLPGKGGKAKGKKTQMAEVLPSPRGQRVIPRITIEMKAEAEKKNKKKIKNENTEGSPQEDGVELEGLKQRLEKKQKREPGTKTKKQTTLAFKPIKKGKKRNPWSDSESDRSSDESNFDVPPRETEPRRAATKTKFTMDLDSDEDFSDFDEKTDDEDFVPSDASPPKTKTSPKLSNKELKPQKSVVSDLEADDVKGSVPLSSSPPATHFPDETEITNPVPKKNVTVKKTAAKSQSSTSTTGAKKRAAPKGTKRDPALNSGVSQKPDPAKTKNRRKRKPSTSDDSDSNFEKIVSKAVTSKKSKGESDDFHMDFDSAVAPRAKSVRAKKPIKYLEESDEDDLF
Sequence of DNA topoisomerase 2-beta (Homo sapiens) (Q02880 whole entry): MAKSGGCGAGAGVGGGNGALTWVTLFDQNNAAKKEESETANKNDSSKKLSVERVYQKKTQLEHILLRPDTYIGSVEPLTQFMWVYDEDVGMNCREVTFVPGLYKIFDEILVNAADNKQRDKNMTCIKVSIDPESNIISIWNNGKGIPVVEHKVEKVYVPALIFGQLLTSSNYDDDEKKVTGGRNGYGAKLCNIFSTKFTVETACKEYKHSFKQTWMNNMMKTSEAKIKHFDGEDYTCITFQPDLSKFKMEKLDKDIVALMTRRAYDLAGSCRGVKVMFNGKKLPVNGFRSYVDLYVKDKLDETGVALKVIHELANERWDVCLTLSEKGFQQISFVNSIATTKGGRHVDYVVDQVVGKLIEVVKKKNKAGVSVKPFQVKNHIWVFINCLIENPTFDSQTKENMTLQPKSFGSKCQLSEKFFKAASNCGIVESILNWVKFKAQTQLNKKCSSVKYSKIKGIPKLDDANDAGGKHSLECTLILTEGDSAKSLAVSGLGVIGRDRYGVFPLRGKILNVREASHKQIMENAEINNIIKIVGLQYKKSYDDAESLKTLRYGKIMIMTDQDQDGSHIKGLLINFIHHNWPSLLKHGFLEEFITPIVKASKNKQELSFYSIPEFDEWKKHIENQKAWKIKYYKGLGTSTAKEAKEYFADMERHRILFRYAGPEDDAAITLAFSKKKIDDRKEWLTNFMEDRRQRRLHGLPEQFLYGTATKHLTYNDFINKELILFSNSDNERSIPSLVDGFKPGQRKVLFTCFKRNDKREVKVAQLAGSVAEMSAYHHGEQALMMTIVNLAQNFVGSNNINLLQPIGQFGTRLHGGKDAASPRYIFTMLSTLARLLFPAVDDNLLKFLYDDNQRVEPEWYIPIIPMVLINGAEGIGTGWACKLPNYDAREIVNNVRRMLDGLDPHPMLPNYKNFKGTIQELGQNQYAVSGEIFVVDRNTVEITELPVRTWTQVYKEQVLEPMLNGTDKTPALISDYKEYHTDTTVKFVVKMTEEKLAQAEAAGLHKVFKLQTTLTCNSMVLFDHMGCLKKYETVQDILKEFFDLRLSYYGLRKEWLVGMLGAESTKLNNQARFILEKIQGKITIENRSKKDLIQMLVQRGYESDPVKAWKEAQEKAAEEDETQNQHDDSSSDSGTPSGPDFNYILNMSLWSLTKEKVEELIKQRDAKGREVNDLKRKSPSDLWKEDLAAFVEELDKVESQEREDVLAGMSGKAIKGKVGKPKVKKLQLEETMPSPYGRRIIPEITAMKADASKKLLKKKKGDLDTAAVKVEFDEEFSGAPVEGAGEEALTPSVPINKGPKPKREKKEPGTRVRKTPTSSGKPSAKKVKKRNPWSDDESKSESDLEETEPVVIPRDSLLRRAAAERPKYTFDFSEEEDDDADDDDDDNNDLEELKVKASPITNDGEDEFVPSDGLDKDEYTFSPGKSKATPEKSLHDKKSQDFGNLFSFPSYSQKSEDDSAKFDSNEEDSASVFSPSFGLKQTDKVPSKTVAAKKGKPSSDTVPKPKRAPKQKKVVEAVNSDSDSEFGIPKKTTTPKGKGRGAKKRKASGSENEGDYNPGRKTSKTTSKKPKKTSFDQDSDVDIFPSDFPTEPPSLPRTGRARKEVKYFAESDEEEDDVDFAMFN

Row | SMILES | Activity (MCF7) | Activity (HepG2 [1]) | also measured
1 | O=c1nc(SCc2ccc(CO)cc2)nc(SCc2ccc(Cl)cc2)[nH]1 | inactive | inactive | 
2 | O=c1nc(SCc2c(F)cccc2F)nc(SCc2cccc(Cl)c2)[nH]1 | inactive | inactive | 
3 | O=c1nc(SCc2c(F)cccc2F)nc(SCc2ccc(Cl)cc2)[nH]1 | inactive | inactive | 
4 | O=c1nc(SCc2cccc(O)c2)nc(SCc2ccc(Cl)cc2)[nH]1 | inactive | inactive | 
5 | O=c1nc(SCc2cccc(O)c2)nc(SCc2ccccc2F)[nH]1 | inactive | inactive | 
6 | COc1cc([C@@H]2c3cc4c(cc3[C@@H](O[C@@H]3O[C@@H]5CO[C@@H](C)O[C@H]5[C@H](O)[C@H]3O)[C@H]3COC(=O)[C@H]23)OCO4)cc(OC)c1O [ETOPOSIDE] |  |  | Activity [2]: 35.56%; Activity [3]: 34.79%; Activity [4]: 13.72%; Activity [5]: 25.79%; Activity [6]: 2.27%; Activity [7]: 93.4%; Activity [8]: 100%; Activity [9]: 23.9%; Activity [10]: 14.7%; Activity [11]: Dose-dependent effect; EC50 (HepG2 [12]): 60.5 to 93.4 µM; Activity [13]: 39.98%; Activity [14]: 4.09%
7 | O=c1nc(SCc2cc(F)cc(C(F)(F)F)c2)nc(SCc2cccc(Cl)c2)[nH]1 |  |  | Activity [7]: 0%; Activity [8]: 91.8%; Activity [9]: 0%; Activity [10]: 0%
8 | O=c1nc(SCc2ccc(CO)cc2)nc(SCc2cccc(Cl)c2)[nH]1 | inactive | inactive | 
9 | CC(C(=O)O)c1ccc(CSc2nc(SCc3ccc(Cl)cc3)[nH]c(=O)n2)cc1 (centres undefined) | inactive | inactive | 
10 | O=c1nc(SCc2ccc3nonc3c2)nc(SCc2ccccc2F)[nH]1 | inactive | inactive | 
11 | O=c1nc(SCc2ccc(C(F)(F)F)cc2)nc(SCc2ccccc2F)[nH]1 |  |  | Activity [7]: 0%; Activity [8]: 98.2%; Activity [9]: 0%; Activity [10]: 0%
12 | O=c1nc(SCc2ccccc2)nc(SCc2cccc(Cl)c2)[nH]1 |  |  | IC50 [15]: 57.6 µM
13 | NC(=O)c1cccc(CSc2nc(SCc3ccc(Cl)cc3)[nH]c(=O)n2)c1 | inactive | inactive | 
14 | O=C(O)c1cccc(CSc2nc(SCc3ccc(Cl)cc3)[nH]c(=O)n2)c1 | inactive | inactive | 
15 | O=c1nc(SCc2ccc(CO)cc2)nc(SCc2ccccc2F)[nH]1 | inactive | inactive | 
16 | O=C(O)c1cccc(CSc2nc(SCc3cccc(Cl)c3)[nH]c(=O)n2)c1 | inactive | inactive | 
17 | O=c1nc(SCc2ccc3nonc3c2)nc(SCc2cccc(Cl)c2)[nH]1 | inactive | inactive | 
18 | CC(C(=O)O)c1ccc(CSc2nc(SCc3ccccc3F)[nH]c(=O)n2)cc1 (centres undefined) | inactive | inactive | 
19 | NC(=O)c1cccc(CSc2nc(SCc3ccccc3F)[nH]c(=O)n2)c1 | inactive | inactive | 
20 | NC(=O)c1cccc(CSc2nc(SCc3cccc(Cl)c3)[nH]c(=O)n2)c1 | inactive | inactive | 
21 | O=c1nc(SCc2c(F)cccc2F)nc(SCc2ccccc2F)[nH]1 | inactive | inactive | 
22 | CC(C(=O)O)c1ccc(CSc2nc(SCc3cccc(Cl)c3)[nH]c(=O)n2)cc1 (centres undefined) | inactive | inactive | 
23 | O=c1nc(SCc2cc(F)cc(C(F)(F)F)c2)nc(SCc2ccccc2F)[nH]1 | inactive | inactive | Activity [7]: 12.5%; Activity [8]: 99.4%; Activity [9]: 0%; Activity [10]: 0%
24 | O=c1nc(SCc2cc(F)c(F)cc2F)nc(SCc2ccc(Cl)cc2)[nH]1 | inactive | inactive | 
25 | O=c1nc(SCc2cc(F)cc(C(F)(F)F)c2)nc(SCc2ccc(Cl)cc2)[nH]1 | inactive | inactive | 
26 | O=c1nc(SCc2cccc(O)c2)nc(SCc2cccc(Cl)c2)[nH]1 | inactive | inactive | 
27 | CC(C)c1ccc(CSc2nc(SCc3ccc(Cl)cc3)[nH]c(=O)n2)cc1 | inactive | inactive | 
28 | O=C(O)c1cccc(CSc2nc(SCc3ccccc3F)[nH]c(=O)n2)c1 | inactive | inactive | 
